Assay results gathered from unrelated publications.
Each line is one published result; the experiments were not run side by side.
Target: High affinity nerve growth factor receptor (NTRK1, Homo sapiens, UniProt P04629)

Compound	test	setting	remaining binding
O=C(c1ccc(Nc2ncc(Cl)c(-c3cc4ccccc4s3)n2)cc1)N1CCC(N2CCCC2)CC1	binding, competition with immobilised ligand	1 µM	1.4%
Cn1cc(Cl)c2c(Oc3c(F)cc(Nc4cc(Cl)nc(N)n4)cc3F)ccnc21	cell-free assay, competition with immobilised ligand	0.1 µM	74%
CC(C)(C)c1ccc(-c2nc(CBr)nn2-c2cccc(O)c2)cc1	cell-free assay, competition with immobilised ligand	10 µM	71%
CN(C)c1ncc(F)c(-c2cnn3ncccc23)n1	binding	1 µM	97%
COc1ncc2cc3ccccc3nc2c1C#N	cell-free assay, competition with immobilised ligand	5 µM	100%
FC(F)(F)Oc1cccc(-c2cnc3ccc(-c4ccncc4)nn23)c1	cell-free assay, competition with immobilised ligand	5 µM	1.9%
CN(CCCC(F)(F)F)c1nccc(-c2cnn3ncccc23)n1	binding	1 µM	100%
O=C(c1ccc(Nc2ncc(Cl)c(-c3ccc(Cl)s3)n2)cc1)N1CCC(N2CCCC2)CC1	binding, competition with immobilised ligand	1 µM	1.3%
Cc1cc(Nc2nccc(C)n2)cc(-c2cnc([C@@]3(O)CC[C@H](C(=O)O)C(C)(C)C3)s2)c1	binding, competition with immobilised ligand	1 µM	30.2%
CN(C)c1nccc(-c2cnn3ncccc23)n1	binding	1 µM	68%
N#CC1(c2ccccn2)CCN(Cc2cc(C(=O)N3CCCC3)c(=O)n3ccccc23)CC1	cell-free assay, competition with immobilised ligand	1 µM	100%
COc1cnc(Nc2cccc(S(N)(=O)=O)c2)nc1N1CCN(c2ccccc2)CC1	binding, competition with immobilised ligand	1 µM	58%
O=C(Nc1c[nH]nc1C(=O)NC1CCNCC1)c1cc(F)cc(F)c1	binding, competition with immobilised ligand	1 µM	100%
O=C(NCCCN1CCOCC1)c1ccc(Nc2nccc(-c3cc4ccccc4s3)n2)cc1	binding, competition with immobilised ligand	1 µM	19%
N[C@@H]1CCN(c2nccc(-c3cnn4ncccc34)n2)C1	binding	1 µM	93%
Cc1nc(N2CC[C@@H](O)C2)ncc1-c1cc(C(F)(F)F)cc2[nH]ncc12	cell-free assay, competition with immobilised ligand	1 µM	56%
CC1CCCN1c1nccc(-c2cnn3ncccc23)n1 (stereo not drawn)	binding	1 µM	87%
CC(C)(O)c1cncc(-c2nc3ccc(F)cc3n2C2CC2)c1	cell-free assay, competition with immobilised ligand	1 µM	100%
CN1CCN(c2ccc(Nc3nccc(-c4ccccc4)n3)cc2C(F)(F)F)CC1	binding	10 µM	9.2%
CCS(=O)(=O)c1cc2cc(C[C@@](O)(CC(C)(C)c3ccc(F)cc3C(N)=O)C(F)(F)F)[nH]c2cn1	cell-free assay, competition with immobilised ligand	1 µM	74%
C[C@H]1CCN(c2nccc(-c3cnn4ncccc34)n2)C1	binding	1 µM	68%
COc1cnc(Nc2cccc(S(N)(=O)=O)c2)nc1N1CCN(c2ccccc2)C(=O)C1	binding, competition with immobilised ligand	1 µM	100%
Cc1nccc(COC(=O)N2C[C@@H]3[C@@H](CNC(=O)c4ccc5[nH]nnc5c4)[C@@H]3C2)n1	cell-free assay, competition with immobilised ligand	1 µM	94%
Nc1ncc2c(n1)-c1c([nH]c3ccc(C#CC4CC4)cc13)CCCC2	binding, competition with immobilised ligand	1 µM	69%
